Data on 27 compounds can be found in ChEMBL document CHEMBL1145193, “Identification of substituted 6-amino-4-phenyltetrahydroquinoline derivatives: potent antagonists for the follicle-stimulating hormone receptor” (J Med Chem, 2005).

Assay [1] addresses T1, Follicle-stimulating hormone receptor (Homo sapiens, UniProt P23945).
T1 sequence (P23945 whole entry): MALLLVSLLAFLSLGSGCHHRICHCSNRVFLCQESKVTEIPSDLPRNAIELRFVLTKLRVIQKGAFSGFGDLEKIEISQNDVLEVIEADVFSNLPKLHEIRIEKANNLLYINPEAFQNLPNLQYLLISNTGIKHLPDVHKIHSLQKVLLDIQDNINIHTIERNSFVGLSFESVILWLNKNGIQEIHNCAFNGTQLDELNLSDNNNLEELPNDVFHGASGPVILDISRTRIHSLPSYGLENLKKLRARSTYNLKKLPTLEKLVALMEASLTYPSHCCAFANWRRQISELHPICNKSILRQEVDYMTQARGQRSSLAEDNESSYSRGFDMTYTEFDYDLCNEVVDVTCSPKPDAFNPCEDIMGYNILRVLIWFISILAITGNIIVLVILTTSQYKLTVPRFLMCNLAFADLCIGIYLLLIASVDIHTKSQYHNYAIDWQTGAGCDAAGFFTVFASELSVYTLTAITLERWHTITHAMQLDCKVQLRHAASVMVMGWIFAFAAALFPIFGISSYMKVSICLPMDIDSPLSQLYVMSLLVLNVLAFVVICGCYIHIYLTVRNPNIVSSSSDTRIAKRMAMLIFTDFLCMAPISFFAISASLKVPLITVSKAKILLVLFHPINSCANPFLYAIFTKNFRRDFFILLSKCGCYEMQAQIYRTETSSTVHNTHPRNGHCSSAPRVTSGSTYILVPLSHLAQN
Kind of assay: In vitro inhibition of maximum response on CHO-K1 cells expressing human Follicle stimulating hormone receptor. Format: functional, cell-based. Summed up: (§1)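 Antagonist-mode assay in CHO cells expressing human FSH receptor with a luciferase reporter: cells are stimulated with FSH and test compound is added. IC50 values come from duplicate measurements and represent at least two independent experiments; the SD of pIC50 is typically below 0.2. Compounds are scored "n.a." (not active) where no antagonism is seen.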

Assay [2] deals with T1, Follicle-stimulating hormone receptor. Briefly: In vitro inhibition of maximum response on CHO-K1 cells expressing human Follicle stimulating hormone receptor; Not active. The format is functional, cell-based. In a few lines:
as §1

A further assay is filed under the species Mus musculus. Kind of assay: Inhibition of follicle growth (ovulation) in mouse at 10 uM concentration. The format is functional. Summed up:
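Ex vivo culture of immature mouse follicles in the presence of FSH, with or without test compound at 10 µM. Follicle growth is compared with FSH-only follicles, and ovulation is scored as % ovulated follicles.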

Assay [3] addresses T2, Follicle-stimulating hormone receptor (Rattus norvegicus, UniProt P20395).
T2 sequence (P20395 whole entry): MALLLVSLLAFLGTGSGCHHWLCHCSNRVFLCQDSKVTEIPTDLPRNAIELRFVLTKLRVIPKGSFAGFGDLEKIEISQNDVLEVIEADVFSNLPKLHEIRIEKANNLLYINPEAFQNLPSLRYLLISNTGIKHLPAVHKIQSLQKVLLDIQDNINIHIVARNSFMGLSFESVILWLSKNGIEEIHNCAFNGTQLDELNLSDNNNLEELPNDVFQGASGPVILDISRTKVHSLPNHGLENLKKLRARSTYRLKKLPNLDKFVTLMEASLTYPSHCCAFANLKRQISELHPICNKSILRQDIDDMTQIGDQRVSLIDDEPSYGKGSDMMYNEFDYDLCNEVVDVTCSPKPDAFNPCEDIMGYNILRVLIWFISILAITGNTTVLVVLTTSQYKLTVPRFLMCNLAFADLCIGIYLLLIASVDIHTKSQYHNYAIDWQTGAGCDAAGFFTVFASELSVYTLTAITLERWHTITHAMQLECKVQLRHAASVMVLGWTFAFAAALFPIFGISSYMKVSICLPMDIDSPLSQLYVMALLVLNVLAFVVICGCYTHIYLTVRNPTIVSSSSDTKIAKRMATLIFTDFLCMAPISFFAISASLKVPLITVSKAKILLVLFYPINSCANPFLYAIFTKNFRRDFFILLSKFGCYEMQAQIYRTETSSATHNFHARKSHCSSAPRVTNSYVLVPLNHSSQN
Briefly: In vitro inhibition against maximum response evoked by cAMP in rat GFSHR-17 granulosa cell line. The format is functional. Summed up: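 Granulosa cell line GFSHR-17, stably expressing rat FSH receptor, incubated with FSH plus test compound; read-out is inhibition of FSH-induced cAMP production, reported as IC50.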

For assay [4], the target named is T1, Follicle-stimulating hormone receptor. Briefly: In vitro inhibition of maximum response evoked by cAMP on CHO-K1 cells expressing human Follicle stimulating hormone receptor. Format: functional, cell-based. In a few lines:
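CHO cells stably expressing human FSH receptor, run in antagonist mode. The natural ligand FSH stimulates the receptor and the test compound is added. FSH-induced cAMP production is measured as the functional read-out in place of luciferase, and an IC50 is derived.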

For assay [5] the target is unchanged. Briefly: Effective concentration for maximum response on CHO-K1 cells expressing human Follicle stimulating hormone receptor. Format: functional, cell-based.
The target in assay [6] is T3, Follicle-stimulating hormone receptor (Homo sapiens) (UniProt P23945).
T3 sequence (whole entry): T1 sequence (P23945 whole entry)
Briefly: In vitro inhibition of maximum response on CHO-K1 cells expressing human Follicle stimulating hormone receptor at 1E-5M. The format is functional, cell-based.

pEC50, pIC50: −log10 of the molar value.

The term pIC50 denotes the IC50 on a negative log10 scale, so that one unit is a factor of ten. A higher pIC50 goes with a small IC50. Compound `COc1ccc(CCNC(=O)c2ccc3c(c2)C(C)(c2ccccc2)CC(C)(C)N3C(C)=O)cc1` (stereo not given) showed a negative logarithm of the IC50 (pIC50) in assay [1] of 5.73.

As for `CC(=O)N1c2ccc(NC(=O)c3ccco3)cc2C(C)(c2ccccc2)CC1(C)C` (stereo not given), in assay [1], the negative-log IC50 (pIC50) is 7.57.

Compound `CC(=O)N1c2ccc(NC(=O)c3ccc(-c4ccccc4)cc3)cc2C(C)(c2ccccc2)CC1(C)C` (single isomer, unassigned; isomer II) showed a negative-log IC50 (pIC50) in assay [1] of 8.40.

The compound `CC(=O)N1c2ccc(NC(=O)c3cccc(-c4ccccc4)c3)cc2C(C)(c2ccccc2)CC1(C)C` (stereo not given) had a negative-log IC50 (pIC50) in assay [1] of 8.05.

In assay [1], `CC(=O)N1c2cc(C)c(NC(=O)c3ccc(-c4ccccc4)cc3)cc2C(C)(c2ccccc2)CC1(C)C` (stereo not given) had a pIC50 of 8.30.

In the case of `CC(=O)N1c2ccc(CNc3ccc(-c4ccccc4)cc3)cc2C(C)(c2ccccc2)CC1(C)C` (stereo not given), the IC50 entry in assay [2] is reported as “Not Active”.

`CC(=O)N1c2ccc(OCc3ccc(-c4ccccc4)cc3)cc2C(C)(c2ccccc2)CC1(C)C` (stereo not given): in assay [1], the pIC50 was 6.78.

In turn, `CC(=O)N1c2ccc(NC(=O)Nc3ccccc3)cc2C(C)(c2ccccc2)CC1(C)C` (stereo not given) had a pIC50 in assay [1] of 6.24.

By Inhibition is commonly meant the relative decrease from the control value, in per cent. A lower Inhibition goes with a weak effect. In the assay listed under Mus musculus, `CC(=O)N1c2ccc(NC(=O)c3ccc(-c4ccccc4)cc3)cc2C(C)(c2ccccc2)CC1(C)C` (stereo in doubt; 10) came in with an Inhibition of 78%. For the same compound, the results for the negative-log IC50 (pIC50) in assay [3], in assay [4] and in assay [1] were 6.27, 8.00 and 7.55, respectively.

Regarding `CC(=O)N1c2ccc(NC(=O)c3ccc(-c4ccccc4)cc3)cc2C(C)(c2ccc(C)cc2)CC1(C)C` (stereo not given), the pIC50 in assay [1] is 7.30.

Compound `CC(=O)N1c2ccc(NC(=O)c3ccc(C(F)(F)F)cc3)cc2C(C)(c2ccccc2)CC1(C)C` (stereo not given) had a pIC50 in assay [1] of 8.15.

`CC(=O)N1c2ccc(NC(=O)c3ccc(Cl)cc3)cc2C(C)(c2ccccc2)CC1(C)C` (stereo not given) gave a pIC50 in assay [1] of 7.51.

In turn, `CC(=O)N1c2ccc(NC(=O)c3ccccc3-c3ccccc3)cc2C(C)(c2ccccc2)CC1(C)C` (stereo not given) gave a pIC50 in assay [1] of 7.60.

For orientation: pEC50 means the EC50 on a negative log10 scale, so that one unit is a factor of ten. Turning to `CC(=O)N1c2ccc(N)cc2C(C)(c2ccccc2)CC1(C)C` (stereo not given), in assay [5], the negative-log EC50 (pEC50) was 5.36.

`CC(=O)N1c2ccc(OC(=O)c3ccc(-c4ccccc4)cc3)cc2C(C)(c2ccccc2)CC1(C)C` (stereo not given) showed a pIC50 in assay [1] of 7.27.

In assay [1], `COc1cc(NC(=O)c2ccc(-c3ccccc3)cc2)cc2c1N(C(C)=O)C(C)(C)CC2(C)c1ccccc1` (stereo not given) gave a pIC50 of 7.52.

Broadly, the inhibition is the drop in the measured response relative to a control, in per cent. Higher therefore signals strong suppression. For `CC(=O)N1c2ccc(C(=O)Nc3ccc(-c4ccccc4)cc3)cc2C(C)(c2ccccc2)CC1(C)C` (stereo not given), the inhibition in assay [6] was 44%.

Turning to `CC(=O)N1c2ccc(NC(=O)c3ccc(-c4ccccc4)cc3)cc2C(C)(c2ccc(O)cc2)CC1(C)C` (stereo not given), in assay [1], the negative-log IC50 (pIC50) is 6.62.

Consider `CC(=O)N1c2ccc(NS(=O)(=O)Cc3ccccc3)cc2C(C)(c2ccccc2)CC1(C)C` (stereo not given), for which the pIC50 in assay [1] was 5.55.

In assay [6], `CC(=O)N1c2ccc(OCCc3ccccc3)cc2C(C)(c2ccccc2)CC1(C)C` (stereo not given) yielded an inhibition of 80%.

For `CCCc1ccc(C(=O)Nc2ccc3c(c2)C(C)(c2ccccc2)CC(C)(C)N3C(C)=O)cc1` (stereo not given), the pIC50 in assay [1] was 8.30.

On to `CC(=O)N1c2ccc(NCc3ccc(C(C)(C)C)cc3)cc2C(C)(c2ccccc2)CC1(C)C` (stereo not given), for which the negative-log IC50 (pIC50) in assay [1] is 6.03.

Regarding `CC(=O)N1c2ccc(NC(=O)c3ccc(-c4ccccc4)cc3)cc2C(C)(c2ccccc2)CC1(C)C` (single isomer, unassigned; isomer I), the IC50 result in assay [2] is on record as “Not Active”.

`CC(=O)N1c2ccc(NC(=O)c3ccc(-c4ccc(C(C)(C)C)cc4)cc3)cc2C(C)(c2ccccc2)CC1(C)C` (stereo not given) had an inhibition in assay [6] of 74%.

In the case of `CC(=O)N1c2ccc(NC(=O)COC(C)(C)C)cc2C(C)(c2ccccc2)CC1(C)C` (stereo not given), the negative logarithm of the IC50 (pIC50) in assay [1] is 7.12.

Regarding `CC(=O)N1c2ccc(C(=O)NCc3cccs3)cc2C(C)(c2ccccc2)CC1(C)C` (stereo not given), the inhibition in assay [6] is 25%.

Consider `COc1ccccc1C1(C)CC(C)(C)N(C(C)=O)c2ccc(NC(=O)c3ccc(-c4ccccc4)cc3)cc21` (stereo not given), for which the negative logarithm of the IC50 (pIC50) in assay [1] was 6.77.
